Calls of active or inactive are those of the source. The rule behind the calls is not given here.
What was measured:
Human alphaherpesvirus 1 = test: Antiviral activity against Herpes simplex virus 1 HF infected in human Hep2 cells assessed as inhibition of virus-induced cytopathogenicity measured at 4 days post-virus infection by Microtest 2 plate based microscopic analysis; type: functional, organism-based; details: HEp-2
Procedure, shortened: (§1)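 Cells pregrown in microplates in BME (double vitamins/amino acids, 5% FBS). Medium replaced with compound-containing medium plus virus giving 32 CCID50 per well. Seven concentrations, half-log steps from cytotoxic to noncytotoxic, in triplicate. Cell, virus and cytotoxicity controls run alongside. Incubated 37 °C; cpe reduction judged microscopically at 4 days. Virus rating (VR) derived from cpe inhibition and cytotoxicity.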

Human alphaherpesvirus 3 = test: Antiviral activity against Varicella zoster virus Ellen infected in human WI-38 cells assessed as inhibition of virus-induced cytopathogenicity measured at 7 days post-virus infection by […] microscopic analysis; type: functional, organism-based
Procedure, shortened: (§2)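 Diploid human embryonic lung fibroblasts, 7-day-old monolayers in tubes, MEM plus 2% fetal bovine serum. Compound added in fresh medium (triplicate), then ~32 CCID50 virus per culture. Incubated 37 °C; medium replaced with fresh drug-containing medium at 48 h and again 48 h later. Cytotoxicity, virus and cell controls included. Cpe scored microscopically at day 7; virus rating (VR) calculated from cpe inhibition and drug cytotoxicity.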

Cytomegalovirus = test: Antiviral activity against Cytomegalovirus AD 169 infected in human WI-38 cells assessed as inhibition of virus-induced cytopathogenicity measured at 7 days post-virus infection by […] microscopic analysis; type: functional, organism-based; procedure, shortened: as §2
Human adenovirus 2 = test: Antiviral activity against Human adenovirus 2 Adenoid-6 infected in human KB cells assessed as inhibition of virus-induced cytopathogenicity measured at 4 days post-virus infection by Microtest 2 plate based microscopic analysis; type: functional, organism-based; procedure, shortened: as §1
[1] = test system: Respiratory syncytial virus; test: Antiviral activity against Respiratory syncytial virus Long infected in human Hep2 cells assessed as inhibition of virus-induced cytopathogenicity measured at 4 days post-virus infection by Microtest 2 plate based microscopic analysis; type: functional, organism-based; details: HEp-2; procedure, shortened: as §1
Human rhinovirus 1A = test: Antiviral activity against Human rhinovirus 1A 2060 infected in human KB cells assessed as inhibition of virus-induced cytopathogenicity measured at 4 days post-virus infection by Microtest 2 plate based microscopic analysis; type: functional, organism-based
Procedure, shortened: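 Rhinovirus in KB cells under BME with 5% fetal bovine serum, challenged at 32 CCID50 per well alongside compound. Seven half-log concentrations spanning cytotoxic to noncytotoxic, triplicate. Cell, virus and drug-cytotoxicity controls included. Plates sealed, held at 33 °C. Cpe reduction examined microscopically after 4 days; virus rating (VR) computed from cpe inhibition and cytotoxicity.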

[2] = Virus rating for antiviral activity against Herpes simplex virus 1 HF infected in human Hep2 cells assessed as inhibition of virus-induced cytopathic effect taking into account cytotoxicity against human Hep2 cells

With `CS(=O)(=O)c1nc(N)c2nnn([C@H]3O[C@H](CO)[C@@H](O)[C@@H]3O)c2n1` the inhibition (Human alphaherpesvirus 1) was “inactive”, the inhibition (Human alphaherpesvirus 3) was “inactive” and the inhibition (Cytomegalovirus) was “inactive”. For the same compound, the inhibition (Human adenovirus 2) was “inactive”, the inhibition [1] was “inactive” and the inhibition (Human rhinovirus 1A) was “inactive”.
In the case of `NNc1nc(N)c2nnn([C@H]3O[C@H](CO)[C@@H](O)[C@@H]3O)c2n1`, the inhibition (Human alphaherpesvirus 1) is reported as “inactive”, the inhibition (Human alphaherpesvirus 3) is reported as “inactive” and the inhibition (Cytomegalovirus) is reported as “inactive”. The inhibition (Human adenovirus 2) was “inactive”, the inhibition [1] was “inactive” and the inhibition (Human rhinovirus 1A) was “inactive”.
For `[N-]=[N+]=Nc1nc(N)c2nnn([C@H]3O[C@H](CO)[C@@H](O)[C@@H]3O)c2n1`, the inhibition (Human alphaherpesvirus 1) was “inactive”, the inhibition (Human alphaherpesvirus 3) was “inactive” and the inhibition (Cytomegalovirus) was “inactive”. The inhibition (Human adenovirus 2) was “inactive”, the inhibition [1] was “inactive” and the inhibition (Human rhinovirus 1A) was “inactive”.
With `COc1nc(N)c2nnn([C@H]3O[C@H](CO)[C@@H](O)[C@@H]3O)c2n1` the inhibition (Human alphaherpesvirus 1) was “inactive”, the inhibition (Human alphaherpesvirus 3) was “inactive” and the inhibition (Cytomegalovirus) was “inactive”. The inhibition (Human adenovirus 2) was “inactive”, the inhibition [1] was “inactive” and the inhibition (Human rhinovirus 1A) was “inactive”.
`Nc1ncnc2c1nnn2[C@H]1O[C@H](CO)[C@@H](O)[C@@H]1O` showed a virus rating [2] of 1.
With `COc1nc(N)c2ncn([C@H]3O[C@H](CO)[C@@H](O)[C@@H]3O)c2n1` the inhibition (Human alphaherpesvirus 1) was “inactive”, the inhibition (Human alphaherpesvirus 3) was “inactive” and the inhibition (Cytomegalovirus) was “inactive”. For the same compound, the inhibition (Human adenovirus 2) was “inactive”, the inhibition [1] was “inactive” and the inhibition (Human rhinovirus 1A) was “inactive”.
In the case of `NNc1nc(N)c2ncn([C@H]3O[C@H](CO)[C@@H](O)[C@@H]3O)c2n1`, the inhibition (Human alphaherpesvirus 1) is reported as “inactive”, the inhibition (Human alphaherpesvirus 3) is reported as “inactive” and the inhibition (Cytomegalovirus) is reported as “inactive”. The inhibition (Human adenovirus 2) was “inactive”, the inhibition [1] was “inactive” and the inhibition (Human rhinovirus 1A) was “inactive”.
`Nc1ncnc2c1ncn2[C@H]1O[C@H](CO)[C@@H](O)[C@@H]1O` showed a virus rating [2] of 0.6.
With `CSc1nc(N)c2nnn([C@H]3O[C@H](CO)[C@@H](O)[C@@H]3O)c2n1` the inhibition (Human alphaherpesvirus 1) was “inactive”, the inhibition (Human alphaherpesvirus 3) was “inactive” and the inhibition (Cytomegalovirus) was “inactive”. For the same compound, the inhibition (Human adenovirus 2) was “inactive”, the inhibition [1] was “inactive” and the inhibition (Human rhinovirus 1A) was “inactive”.
For `CSc1nc(N)c2ncn([C@H]3O[C@H](CO)[C@@H](O)[C@@H]3O)c2n1`, the inhibition (Human alphaherpesvirus 1) was “inactive”, the inhibition (Human alphaherpesvirus 3) was “inactive” and the inhibition (Cytomegalovirus) was “inactive”. The inhibition (Human adenovirus 2) was “inactive”, the inhibition [1] was “inactive” and the inhibition (Human rhinovirus 1A) was “inactive”.

Source: ChEMBL document CHEMBL3244246, “2-Substituted derivatives of 9-alpha-D-arabinofuranosyladenine and 9-alpha-D-arabinofuranosyl-8-azaadenine” (J Med Chem, 1977)
